The list is not random: actives were taken first. Their share in the collection is about 2.1%.
ZTA DNA inh – ZTA (EBV) inhibition in EBNA-1 counter-screen | P03206 | ZTA-DNA binding, fluorescence polarization | inhibition, % at 11 µM | actives 0.15% (n = 320,000) | AID 2234; in the data active means inhibition above about 33%
Target sequence (P03206 whole entry, looked up): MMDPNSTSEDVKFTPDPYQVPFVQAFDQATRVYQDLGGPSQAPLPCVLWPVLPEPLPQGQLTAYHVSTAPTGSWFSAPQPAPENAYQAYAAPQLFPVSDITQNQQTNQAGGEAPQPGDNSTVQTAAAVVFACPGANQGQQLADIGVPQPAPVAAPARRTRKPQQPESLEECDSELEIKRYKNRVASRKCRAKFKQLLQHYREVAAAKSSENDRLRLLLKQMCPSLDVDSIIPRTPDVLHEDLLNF
eIF4H inh – human eIF4H binding inhibitors, primary screen, translation initiation inhibitor project, biochemical, uHTS, fluorescence polarization. eIF4H fluorescence polarization binding assay. inhibition, % at 35 µM. Eukaryotic translation initiation factor 4H (Homo sapiens), Q15056. actives 0.94% (n = 290,000);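 further: calls also rest on retests at 20 µM and on dose response follow-up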
NS3 helicase inh – inhibitors of HCV NS3 helicase, primary screen, biochemical, Cy5 molecular beacon fluorescence. NS3 helicase DNA unwinding. Hepatitis C virus NS3 helicase. actives 0.56% (n = 290,000). inhibition, % at 10.9 µM;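 active means inhibition above the mean of all tested compounds plus 3 SD, set per campaign, cut at about 35% in these data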;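 further: 0% = DMSO wells and 100% = thioflavine S control wells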
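Measured by: Cy5 fluorescence, 0 and 60 min reads / Assay system: NS3 helicase fragment of HCV / Control set: low DMSO, high thioflavine S at 110 µM / Times: 1 h reaction at 25 °C, ATP-initiated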
PABP1 MLLE inh – inhibitors of PABP1 MLLE–PAM2 peptide binding, primary screen, biochemical, fluorescence polarization, FITC-PAM2, GST-MLLE; Polyadenylate-binding protein 1 (Homo sapiens), P11940; inhibition, % at 20 µM; actives 0.36% (n = 360,000); AID 588489, 2011; in the data active means inhibition above about 35%, passing the limit was not always enough;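 further: plate controls were DMSO wells with GST-MLLE for no effect and wells lacking GST-MLLE protein for full effect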
PABP FP inh – PABP poly(A) RNA binding inhibitors, primary screen, biochemical, fluorescence polarization, uHTS; inhibition, % at 35 µM; AID 2014, 2009; Polyadenylate-binding protein 1 (Homo sapiens), P11940; actives 1% (n = 290,000);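 further: calls also rest on retests at 20 µM and on dose response follow-up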
EBNA-1 inhibitor – EBNA-1 DNA-binding inhibitors, primary screen, biochemical, fluorescence polarization. actives 0.34% (n = 300,000). inhibition, % at 14.8 µM; in the data active means inhibition above about 28%
NS3 helicase cf – HCV NS3 helicase inhibitors, retest, confirmation, biochemical, Cy5 molecular beacon fluorescence, triplicate; inhibition, % at 10.9 µM; shares compounds with NS3 helicase inh; NS3 helicase DNA unwinding; actives 31% (n = 1,600);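 active means inhibition above the mean of all tested compounds plus 3 SD, cutoff set per campaign, cut at about 36% in these data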
DNA FID counter – compounds displacing fluorescent DNA intercalator, artefact control for HCV NS3 helicase inhibitor project, biochemical, FID fluorescence, triplicate. shares compounds with NS3 helicase inh. DNA fluorescent intercalator displacement. inhibition, % at 7.9 µM. actives 4% (n = 1,600); in the data active means inhibition above about 37%;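 further: 0% = vehicle and 100% = reference compound; higher means more displacement of ethidium bromide from the DNA hairpin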
DNA FID DR – compounds displacing fluorescent intercalator from DNA, dose response, counter-screen for HCV NS3 helicase inhibitor project, biochemical, fluorescence; 120 tested, under 10 active; shares compounds with NS3 helicase inh; IC50, µM; fluorescent intercalator displacement from DNA; AID 2172, 2009
Active calls of the source: *; i = inactive; ? = inconclusive; / = not tested or not shown. Unless noted, how the calls were made is not given here.

SMILES | ZTA DNA inh | eIF4H inh | NS3 helicase inh | PABP1 MLLE inh | PABP FP inh | EBNA-1 inhibitor | NS3 helicase cf | DNA FID counter | others
O=C(COC(=O)c1c2c(nc3ccccc13)CCCC2)c1cccs1 | -9 | -4 | 41* | 1 | 8 | 2 | -6 | -20
COc1ccc(C(=O)Nc2ccc(C(=O)c3ccccc3)cc2)cc1 | 10 | / | / | 3 | / | 11 | / | /
Oc1c(Br)cc(Br)cc1/C=N/Nc1ccc(Cl)nn1 | -24 | -6 | 41* | 2 | 10 | -4 | -21 | 6
Cc1ccc(C2(C)NC(=O)N(CC(=O)Nc3cc(S(=O)(=O)N(C)C)ccc3C)C2=O)cc1 (configuration not stated) | -13 | -9 | 3 | -7 | 6 | -13 | / | /
O=C1/C(=C\c2ccccn2)SC(=S)N1c1ccc(S(=O)(=O)Nc2nccs2)cc1 | -7 | 66 | 36* | 27 | 13 | 3 | -17 | 25
COC(=O)CCCCCCCCCC[N+]1(C)CCCCC1 | 0 | -6 | -5 | -134 | -4 | 7 | / | /
Cc1cc2cc(CN(Cc3ccc4c(c3)OCO4)Cc3nnnn3C3CCCC3)c(=O)[nH]c2cc1C | 3 | -2 | -1 | 1 | 0 | 3 | / | /
O=C(Nc1cc(C(F)(F)F)ccc1N1CCCC1)C1CCCO1 (configuration not stated) | -5 | / | / | 4 | / | / | / | /
CCN1/C(=C/C=C/C=C/c2sc3ccccc3[n+]2CC)Sc2ccccc21 | / | -12 | 18 | / | 8 | / | / | /
COc1ccc(-n2cccc2/C=C2\C(=N)N3N=C(c4ccco4)SC3=NC2=O)cc1 | 2 | 44 | 42* | -20 | -13 | 6 | 71* | -14 | DNA FID DR=>79
CC(C)(C)[C@@H]1C=C(C(=O)O)O[C@H](OCc2ccc(CO)cc2)C1 | -5 | -7 | -5 | -11 | 2 | -7 | / | /
CCc1cccc2c(C(=O)Cn3nnc(-c4ccc(OC)c(OC)c4)n3)c[nH]c12 | -9 | -4 | -20 | 1 | -4 | -3 | / | /
Cc1cc(-c2csc(NC(=O)c3ccc(C#N)cc3)n2)c(C)n1Cc1ccco1 | -9 | 103 | 58* | -50 | 8 | -4 | 1 | 12
COc1ccc(-n2c(SCC(=O)Nc3ccc(C(=O)O)cc3)nnc2-c2cccs2)cc1 | -7 | -11 | 64* | -90 | 10 | -2 | -5 | -24
O=C(NNc1nc2ccccc2s1)c1ccccc1F | -2 | 5 | 51* | -97 | -1 | 6 | -6 | 11
Cc1ccc(F)c(NC(=S)Nc2cccc3ccccc23)c1 | -9 | 7 | 52* | 15 | 16 | -6 | 4 | 6
COc1ccccc1NC(=O)c1cc2cc(Br)ccc2cc1O | 8 | 80* | 13 | -6 | 28 | -2 | 87* | 30 | DNA FID DR=i
C#CCNC(=O)C1=C[C@@H](c2ccc(C#C)cc2)C[C@@H](OCCCCO)O1 | 1 | / | / | -5 | / | 1 | / | /
O=c1[nH]c2cc3c(cc2cc1CN(Cc1ccccc1)Cc1nnnn1Cc1ccco1)OCCO3 | / | 39 | 12 | -34 | 60 | / | / | /
CCN1CCc2nc3ccccc3c(C(=O)Nc3ccc(F)cc3)c2C1 | -3 | 15 | 7 | -5 | 7 | -9 | / | /
O=C(Nc1ccccc1)C1=C[C@@H](c2csc3ccccc23)C[C@@H](OCc2ccc(CO)cc2)O1 | 8 | -6 | -6 | -2 | -9 | 13 | / | /
O=C(N/N=C/c1ccc([N+](=O)[O-])o1)c1ccc2c(c1)OCO2 | / | 79* | 40* | -5 | 39* | / | -12 | 6
CC1CCC(NS(=O)(=O)c2ccc(Cl)s2)CC1 (configuration not stated) | / | / | / | -5 | / | / | / | /
CCOc1ccc(-c2cc(NC(=O)c3c(F)cccc3F)c(C(=O)O)s2)cc1 | / | 10 | 32 | -1 | 14 | / | / | /
Cc1ccc(C)c(S(=O)(=O)N/N=C2/CCCc3ccccc32)c1 | -27 | -1 | 2 | -2 | -4 | -6 | / | /
SMILES | ZTA DNA inh | eIF4H inh | NS3 helicase inh | PABP1 MLLE inh | PABP FP inh | EBNA-1 inhibitor | NS3 helicase cf | DNA FID counter | others
CN(C)c1ccc(NC(=O)COC(=O)c2ccc3c(c2)OCO3)cc1 | / | / | / | -8 | / | / | / | /
Cc1nc(-c2ccc(-n3nncc3-c3ccco3)cc2)cs1 | -7 | 7 | 56* | -18 | -6 | 8 | -17 | -22
Cc1c(C(=O)O)[nH]c2c1C(=O)CC(c1ccc(C(C)(C)C)cc1)C2 (configuration not stated) | 18 | -2 | 49* | 14 | 2 | 25 | 29 | -25
O=C(O)CCN1C(=O)/C(=C2\C(=O)N(Cc3ccccc3Cl)c3ccccc32)SC1=S | / | 81 | 44* | 12 | 1 | / | 91* | 4 | DNA FID DR=>79
Cc1ccc(-n2nc(C)c3c2OC(N)=C(C#N)C3c2ccoc2)cc1 (configuration not stated) | 24 | 14 | 45* | 11 | 46 | 9 | -18 | 18
Cn1c(=S)[nH]c2sc3c(c2c1=O)CCC(C(C)(C)C)C3 (configuration not stated) | 2 | 6 | 43* | -1 | 13 | 9 | 8 | -13
CC(=O)NC(c1ccc(Cl)cc1Cl)c1ccc2cccnc2c1O (configuration not stated) | / | 8 | 36* | 12 | -4 | / | 13 | -16
CC1CCc2c(sc3nc(SCC(=O)O)n(-c4ccccc4)c(=O)c23)C1 (configuration not stated) | 2 | 5 | 37* | 16 | 10 | -5 | 15 | -16
CCOc1ccc(C(=O)N[C@H](C(=O)Nc2cccc(S(=O)(=O)N3CCOCC3)c2)C(C)C)cc1 | / | / | / | -25 | / | / | / | /
CC1CN=C(N(C(=O)Nc2ccccc2)c2ccc(F)cc2)S1 (configuration not stated) | -8 | -3 | 3 | -11 | 1 | -2 | / | /
CC(C)CCNC(=O)CSc1nc2ccccc2s1 | -2 | -11 | 5 | 29 | 17 | 1 | / | /
CN1CCN(c2ccc(NC(=O)c3ccc(-c4ccc(Br)cc4)o3)cc2)CC1 | 4 | -14 | -60 | 6 | 0 | 8 | / | /

Compound activity as filed in PubChem.
